ARFGAP1 inhibitor: inhibitors of rat ARFGAP1 GAP activity, primary screen, biochemical, fluorescence polarization, GDP tracer; Arfgap1-stimulated ARF1 GTP hydrolysis, GDP FP detection; ADP-ribosylation factor GTPase-activating protein 1 (Rattus norvegicus), Q62848; AID 651572, 2012; actives 0.26% (n = 360,000); inhibition, % at 16.5 µM;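 active = inhibition above a per-plate limit, mean inhibition of low control wells plus 3 SD, cut at about 25% in these data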
Target sequence (Q62848 1-136 limits assumed): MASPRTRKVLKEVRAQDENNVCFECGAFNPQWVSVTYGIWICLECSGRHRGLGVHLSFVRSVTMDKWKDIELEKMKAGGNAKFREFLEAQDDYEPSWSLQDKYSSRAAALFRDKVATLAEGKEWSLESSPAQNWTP
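system = rat Arfgap1 catalytic domain, aa 1-136 | technique = FP, GDP Alexa 633 tracer displaced from anti-GDP antibody, 620/688 nm | compound = one concentration, 16.5 µM, DMSO 1.26% | medium = HEPES-based buffer, pH 7.5 | timing = compound-enzyme preincubation 20 min, reaction 120 min, detection 60 min, 25 °C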
ASAP1 GAP inh: inhibitors of human ASAP1 ArfGAP activity, primary screen, biochemical, fluorescence polarization. Arf-GAP with SH3 domain, ANK repeat and PH domain-containing protein 1 (Homo sapiens), …. inhibition, % at 16.5 µM. AID 624377, 2012. ASAP1-stimulated ARF1 GTP hydrolysis, GDP FP detection. actives 0.19% (n = 360,000); in the data active = inhibition above about 25%
Target sequence (Q9ULH1 325-724 limits assumed): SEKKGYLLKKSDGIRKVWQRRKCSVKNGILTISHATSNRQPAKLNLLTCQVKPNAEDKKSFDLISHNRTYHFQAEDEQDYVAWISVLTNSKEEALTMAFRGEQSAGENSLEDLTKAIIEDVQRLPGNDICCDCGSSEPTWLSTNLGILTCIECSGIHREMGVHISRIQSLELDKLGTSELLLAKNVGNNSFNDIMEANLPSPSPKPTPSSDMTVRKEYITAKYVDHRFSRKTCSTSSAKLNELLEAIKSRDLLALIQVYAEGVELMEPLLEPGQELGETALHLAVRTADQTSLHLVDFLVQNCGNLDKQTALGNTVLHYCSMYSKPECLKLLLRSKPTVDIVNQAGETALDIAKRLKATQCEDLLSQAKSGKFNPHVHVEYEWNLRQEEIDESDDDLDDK
SKKanGAS inh: S. pyogenes SKKanGAS growth inhibitors in kanamycin, primary screen, streptokinase expression inhibitor project, SKKanGAS strain, BacTiter-Glo luminescence. actives 1.3% (n = 300,000). inhibition, % at 7.5 µM. 6 h;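 active = mean replicate score, as percent of positive control median, at least 50; inconclusive = mean below 50 but one replicate at or above 50; inactive = mean and every replicate below 50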;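 also: strain carries kanamycin resistance gene driven by streptokinase promoter and grows in 40 µg/ml kanamycin; loss of luminescence reflects streptokinase promoter inhibition or plain growth inhibition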
sPLA2-III inh: human group III sPLA2 inhibitors, primary screen, biochemical, QFRET, BODIPY PC-A2 liposome substrate. Group 3 secretory phospholipase A2 (Homo sapiens), Q9NZ20. QFRET BODIPY PC-A2 liposome hydrolysis, fluorescence. inhibition, % at 12.2 µM. actives 0.56% (n = 370,000). AID 743126, 2013;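 active = inhibition above mean plus 3 SD of compounds lying within the high and low control bounds, cut at about 19% in these data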
Calb FLC: C. albicans growth inhibition with fluconazole, primary screen, CaCi-2 strain, Alamar Blue fluorescence; C. albicans CaCi-2 + fluconazole, 48 h; growth inhibition, % (test concentration not listed); actives 0.57% (n = 300,000); AID 1979, 2009;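 active = growth inhibition above about 58% in most replicates, limit read from the data, passing the limit was not always enough; inconclusive = exactly half the replicates above a set limit; inactive = most replicates below a set limit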;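 also: all wells also contain fluconazole at 8 µg/ml as a sub-toxic cotreatment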
Numbers stand for hits; – = inactive; ? = inconclusive; · = no result shown. Sampled rows, rich in hits. Any-hit rate of the full collection: about 2.3%.

SMILES | ARFGAP1 inhibitor | ASAP1 GAP inh | SKKanGAS inh | sPLA2-III inh | Calb FLC
COc1ccc(N/N=C(\C#N)C(N)=O)cc1 | – | – | – | – | –
COCCNc1nc(NCCCN2CCCC2=O)c2sc(-c3ccccc3)cc2n1 | – | – | · | – | ·
CC1CCN(c2nc(-c3ccccc3)cc(C(F)(F)F)n2)CC1 | – | – | ? | – | ?
Cc1[nH]c2ccccc2c1/C=C/c1cc[n+](C)cc1 | – | – | – | – | 104.2
COc1cccc(CN2CCC2(C)C(=O)Nc2cnc3ccccc3c2)c1F (centres undefined) | – | – | · | – | ·
COc1cc(/C=C/C(=O)c2ccc([N+](=O)[O-])o2)ccc1O | – | – | 72 | – | –
O=c1nc(N/N=C/c2ccccn2)cn[nH]1 | – | – | – | – | 106
CCCCn1c(/C=C/c2ccco2)nc2ccccc21 | – | – | – | – | –
Cc1ccc(S(=O)(=O)/N=C2/NC(=O)/C(=C/c3ccc(Br)o3)S2)cc1 | – | – | – | – | –
FC(F)(F)c1ccc(Oc2ccc3ccccc3c2Br)nc1 | – | – | 63.0 | – | –
Cc1cc(C)n(-c2nc(C)nc(NCc3ccccc3)n2)n1 | – | – | 58 | – | –
CCCCn1c(=O)c(C(=O)N/N=C/c2ccc(F)cc2)c(O)c2ccccc21 | · | · | – | · | –
Nc1nc2ncccc2cc1C(=O)NC1CC1 | – | – | · | – | ·
COCc1cn(-c2cccc(-c3noc4c3C(=O)N(CC(=O)N3CCOCC3)CC4)c2)nn1 | · | · | · | – | ·
O=C(NC(=S)NCc1ccc(Cl)cc1)c1ccco1 | – | – | · | – | ·
COc1cc(OC)c(C(=O)C=Cc2ccc(OC)c(OC)c2)c(OC)c1 | – | – | · | – | ·
O=C(Nc1cccc(C(F)(F)F)c1)OC1CCC12CCC(c1ccccc1)CC2 (centres undefined) | · | · | · | – | ·
CCCNC(=S)N1CCC(C(=O)c2ccc(Cl)cc2)CC1 | – | – | – | – | –
COc1ccc(C)cc1NC(=O)NC1CCCc2ccccc21 (centres undefined) | – | – | 51 | – | –
CC1=CC2=C(OC1N(C)C)c1cccc3cccc(c13)C2=O (centres undefined) | · | · | – | · | 96
Oc1c(CN2CCCCC2)cc(Br)c2cccnc12 | – | – | 58 | – | –
CCc1c(C(=O)C(C)O)c2n3c1CCC[C@@H]3CC2 (some centres undefined) | · | · | · | – | ·
O=C(Nc1nnc(SCCC2OCCO2)s1)C1CC(=O)N(c2ccc(F)cc2)C1 (centres undefined) | – | – | 54 | – | –
Cc1cccc(/C=N/NC(=O)Cc2ccc(Cl)cc2)c1O | – | – | 107 | – | –
Clc1cccc(N/N=C/c2ccncc2)c1 | – | – | – | – | 93
SMILES | ARFGAP1 inhibitor | ASAP1 GAP inh | SKKanGAS inh | sPLA2-III inh | Calb FLC
COCc1cc(N2CCN(C(=O)OC(C)(C)C)C[C@@H]2C)ccc1N1CCN(Cc2ccccc2)[C@@H](C)C1 | – | – | · | – | ·
Cc1ccc(Nc2nc(NCc3ccco3)c3ccccc3n2)cc1 | – | – | – | – | 92
Cc1cccc(C)c1OCC(O)Cn1c2ccccc2c2ccccc21 (centres undefined) | – | – | 88 | – | –
O=C(c1cc([N+](=O)[O-])cc([N+](=O)[O-])c1)N(c1ccccn1)c1ccccn1 | – | – | – | – | –
COc1ccccc1C(=O)Nc1nc2ccccc2[nH]1 | – | – | 90 | – | –
CCOc1ccc(-n2c(C)cc(C(=O)CCl)c2C)cc1 | – | – | – | – | 91
O=C1/C(=C/c2cccnc2)CCc2c1[nH]c1ccccc21 | – | – | – | – | 76
Cc1ccc(Cn2c(Cc3ccccc3)nc3ccccc32)cc1 | – | – | 69 | – | –
CCOc1ccc(C(=O)NCc2ccccn2)cc1 | · | · | – | · | –
Cc1onc(-c2c(F)cccc2Cl)c1C(=O)NCc1ccc2c(c1)OCO2 | – | – | 59 | – | –
S=c1[nH]nc(-c2ccccc2)n1/N=C/C=C/c1ccco1 | – | – | – | – | –
O=C(Nc1ccc(-c2csc(Nc3ccccc3)n2)cc1)c1ccccc1 | – | – | – | – | –
COC(=O)C1CCCN(C(=O)C2CCN(S(=O)(=O)c3ccc([N+](=O)[O-])cc3)CC2)C1 (centres undefined) | · | · | · | – | ·
COc1ccc(NC(=O)C[C@H]2C(=O)N(c3ccc(Br)cc3)C[C@@H]2c2ccc(OC)cc2)cc1 | – | – | · | – | ·
CCCC(=O)Nc1ccc(C(=O)NNC(=S)NC(=O)c2cccs2)cc1 | – | – | – | – | –
CC(C)[C@H](NC(=O)c1ccccc1Cl)C(=O)Nc1nc(-c2ccccn2)cs1 | – | – | 79 | – | –
Clc1ccc(CN2CCN(N=Cc3cccc(OCc4ccccc4)c3)CC2)cc1 | · | · | · | – | ·
COc1ccc(C(=O)NC(=S)NNC(=O)c2ccc(C)cc2)cc1 | – | – | 83 | – | 107
Fc1ccc(-c2cc(C(F)(F)F)nc(N3CCCCC3)n2)cc1 | – | – | 65 | – | –
Clc1ccc(N2N=C(c3cccs3)CC2c2ccco2)cc1 (centres undefined) | – | – | – | – | –
S=c1[nH]nc(-c2cc(-c3ccccc3)n[nH]2)n1/N=C/c1cccc(Cl)c1 | – | – | 60.0 | – | –
Cc1ccccc1N1CCN(C(=O)CCn2nnc3ccccc32)CC1 | · | · | · | – | ·
O=C(O)c1ccc(NC2=C/C(=N/S(=O)(=O)c3cccs3)c3ccccc3C2=O)cc1 | – | – | · | – | ·
COc1cccc(NS(=O)(=O)c2cc3c(cc2C)NC(=O)CO3)c1 | – | – | – | – | –
COc1ccc(-n2c(SCC(=O)Nc3ccc(Oc4ccccc4)cc3)nnc2-c2ccccc2)cc1 | · | · | · | – | ·

High-throughput results: PubChem BioAssay, several laboratories
